Consider 13 compounds from ChEMBL document CHEMBL1781883, “Design of novel neurokinin 1 receptor antagonists based on conformationally constrained aromatic amino acids and discovery of a potent chimeric opioid agonist-neurokinin 1 receptor antagonist” (J Med Chem, 2011).

The structures appear in SMILES notation. The source made the active and inactive calls. The calls are words filed in the database; no cut-off is given here.

Assay [1] deals with T1, Substance-P receptor (Homo sapiens, UniProt P25103). In words: Agonist activity at human NK1 receptor expressed in CHO-K1 cells at 10^-4 M after 30 mins by aequorin luminescence assay. The format is functional, cell-based. In outline: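 CHO-K1 cells stably expressing human NK1R and transfected with apoaequorin; loaded 4 h with 5 μM coelenterazine h in BSA-medium, diluted 10-fold, further 30 min. Compound added to wells; cells (2.5 × 10^4) injected, light read every second for 30 s, then 10 nM ATP injected as positive control and read 10 s more. Duplicates; expressed as % of luminescence at 10^-4 M SP.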
T1 sequence (P25103 whole entry): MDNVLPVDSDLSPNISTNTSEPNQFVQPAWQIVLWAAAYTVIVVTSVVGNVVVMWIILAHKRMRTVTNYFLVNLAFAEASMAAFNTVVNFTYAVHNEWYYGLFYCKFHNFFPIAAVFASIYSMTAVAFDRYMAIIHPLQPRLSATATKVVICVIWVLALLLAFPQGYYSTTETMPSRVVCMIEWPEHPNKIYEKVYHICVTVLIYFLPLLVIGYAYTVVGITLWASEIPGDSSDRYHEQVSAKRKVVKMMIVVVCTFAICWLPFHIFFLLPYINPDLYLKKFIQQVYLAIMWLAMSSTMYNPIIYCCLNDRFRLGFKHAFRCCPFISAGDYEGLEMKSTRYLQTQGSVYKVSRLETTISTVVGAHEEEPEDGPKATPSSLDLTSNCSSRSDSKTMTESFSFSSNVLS

Assay [2] concerns the target T1, Substance-P receptor. In words: Antagonist activity at NK1 receptor. The format is functional.
In assay [3] the target is T1, Substance-P receptor. The assay can be described thus: Antagonist activity at human NK1 receptor expressed in CHO-K1 cells assessed as inhibition of substance P-induced calcium-dependent aequorine luminescence. It is filed as functional, cell-based. As to conditions: read-out: pA2 (converted). The gist of the method:
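Aequorin-expressing CHO-K1/hNK1 cells charged 4 h with 5 μM coelenterazine h, then diluted and held 30 min. SP series 10^-11 to 10^-4 M combined with test compound at 10^-8 to 10^-4 M; cell injection started 30 s luminescence read, then 10 nM ATP control.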

In assay [4] the target is T1, Substance-P receptor. In words: Displacement of [3H]SP from human recombinant NK1 receptor expressed in CHO cells after 20 mins by liquid scintillation counting. The format is cell-based. In outline:
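Crude membranes from hNK1/CHO cells; 20 µg incubated with 0.4 nM [3H]SP and six test concentrations in duplicate, 50 mM Tris pH 7.4 with 5 mM MgCl2, bacitracin, bestatin, captopril, PMSF; 25 °C, 20 min. Nonspecific binding with 10 µM SP. Filtration on PEI-soaked GF/B, scintillation counting; IC50 by nonlinear regression, Ki by Cheng–Prusoff; three independent experiments, mean ± SEM.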

`CC(=O)N[C@@H]1Cc2c([nH]c3ccccc23)CN(CC(=O)N(C)Cc2cc(C(F)(F)F)cc(C(F)(F)F)c2)C1=O`: at Substance-P receptor [1], the result was inactive.

`CC(=O)N[C@H]1Cc2c([nH]c3ccccc23)CN(CC(=O)N(C)Cc2cc(C(F)(F)F)cc(C(F)(F)F)c2)C1=O`: the outcome at Substance-P receptor [1] was inactive.

For `CC(=O)N1Cc2[nH]c3ccccc3c2C[C@@H]1C(=O)N(C)Cc1cc(C(F)(F)F)cc(C(F)(F)F)c1`, the result on Substance-P receptor [1] was inactive.

For `CC(=O)N[C@H]1Cc2ccccc2[C@@H](c2ccccc2)N(CC(=O)NCc2cc(C(F)(F)F)cc(C(F)(F)F)c2)C1=O`, the outcome on Substance-P receptor [1] was inactive.

Regarding `CC(=O)N1Cc2[nH]c3ccccc3c2C[C@H]1C(=O)N(C)Cc1cc(C(F)(F)F)cc(C(F)(F)F)c1`, the result at Substance-P receptor [1] was inactive.

On to `O=C1O[C@@H](Cc2c[nH]c3ccccc23)C(=O)N1Cc1cc(C(F)(F)F)cc(C(F)(F)F)c1`, for which the IC50 (commonly the concentration that inhibits the measured activity by half) against Substance-P receptor [2] stood at 25 nM.

On to `CC(=O)N[C@H]1Cc2ccccc2CN(CC(=O)NCc2cc(C(F)(F)F)cc(C(F)(F)F)c2)C1=O`, for which, on Substance-P receptor [1], the result was inactive. For the same compound, at Substance-P receptor [3], the Kb is 631 nM. At Substance-P receptor [4], the Ki (as a rule, the equilibrium dissociation constant of an inhibitor or competing ligand from its target) worked out at 387 nM.

`CC(=O)N[C@@H]1Cc2ccccc2[C@@H](c2ccccc2)N(CC(=O)N(C)Cc2cc(C(F)(F)F)cc(C(F)(F)F)c2)C1=O`: the result at Substance-P receptor [1] was inactive.

As to `CC(=O)N[C@H]1Cc2ccccc2CN(CC(=O)N(C)Cc2cc(C(F)(F)F)cc(C(F)(F)F)c2)C1=O`, at Substance-P receptor [1], the result was inactive. The Kb on Substance-P receptor [3] was 3.98 nM. The Ki at Substance-P receptor [4] was determined as 27 nM.

`CC(=O)N[C@H]1Cc2ccccc2[C@@H](c2ccccc2)N(CC(=O)N(C)Cc2cc(C(F)(F)F)cc(C(F)(F)F)c2)C1=O`: the result at Substance-P receptor [1] was inactive.

As to `CC(=O)N[C@H]1Cc2c([nH]c3ccccc23)CN(Cc2cc(C(F)(F)F)cc(C(F)(F)F)c2)C1=O`, on Substance-P receptor [1], the result was inactive.

`CC(=O)N1Cc2ccccc2C[C@H]1C(=O)NCc1cc(C(F)(F)F)cc(C(F)(F)F)c1`: the outcome at Substance-P receptor [1] was inactive.

For the compound `CC(=O)N1Cc2ccccc2C[C@H]1C(=O)N(C)Cc1cc(C(F)(F)F)cc(C(F)(F)F)c1`, the outcome on Substance-P receptor [1] was inactive. Besides, on Substance-P receptor [3], the Kb was 31.6 nM. Besides, at Substance-P receptor [4], the Ki was 32 nM.
